{"source": "ChEMBL document CHEMBL4316597", "about": "“Design, Synthesis, and Biological Evaluation of Itaconic Acid Derivatives as Potential Anti-Influenza Agents” (J Med Chem, 2019)", "key": {"[1]": {"assay": "Selectivity ratio of CC50 for MDCK cells to EC50 for Influenza A virus (A/WSN/33)", "format": "toxicity", "settings": "dog, read-out: Ratio CC50/EC50", "outline": "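SI is calculated as CC50 (MDCK, 72 h MTT) divided by EC50 (72 h crystal-violet CPE assay in MDCK).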"}, "[2]": {"assay": "Cytotoxicity against human RD cells assessed as cell death after 72 hrs by MTT assay", "format": "cell-based", "outline": "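MDCK or RD cells at 2 × 10^4/well in E10, overnight at 37 °C/5% CO2, DPBS wash, then exposed to graded compound concentrations for 72 h. MTT added for 3 h, formazan dissolved in DMSO, absorbance read at 570 nm. CC50 (50% cell death) by Reed–Muench.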"}, "[3]": {"assay": "Selectivity ratio of CC50 for MDCK cells to EC50 for pandemic Influenza A virus A/TW/90206/09 (H1N1) SO4", "format": "toxicity", "settings": "dog, read-out: Ratio CC50/EC50", "outline": "(§1)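 MDCK cells (2 × 10^4/well, E10, 16–24 h) infected at nine-fold TCID50 with compound for 72 h, 37 °C, 5% CO2. Cells were fixed in 4% paraformaldehyde and stained with crystal violet; EC50 is from Reed–Muench. For CC50, cells had compound alone for 72 h, then MTT 3 h, DMSO, A570, Reed–Muench. SI = CC50/EC50; three independent experiments.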"}, "[4]": {"assay": "Selectivity ratio of CC50 for MDCK cells to EC50 for pandemic Influenza A virus A/TW/2235/09 (H1N1) SO4", "format": "toxicity", "settings": "dog, read-out: Ratio CC50/EC50", "outline": "as §1"}, "[5]": {"assay": "Selectivity ratio of CC50 for MDCK cells to EC50 for Influenza A virus A/TW/3446/02 (H3N2)", "format": "toxicity", "settings": "dog, read-out: Ratio CC50/EC50", "outline": "as §1"}, "[6]": {"assay": "Selectivity ratio of CC50 for MDCK cells to EC50 for Influenza A virus A/TW/03384/13", "format": "toxicity", "settings": "dog, read-out: Ratio CC50/EC50", "outline": "as §1"}, "[7]": {"assay": "Selectivity ratio of CC50 for MDCK cells to EC50 for Influenza A virus A/TW/01061/14", "format": "toxicity", "settings": "dog, read-out: Ratio CC50/EC50", "outline": "as §1"}, "Enterovirus A71": {"tested_on": "Enterovirus A71", "assay": "Antiviral activity against Enterovirus A71 TW/2231/1998 infected in human RD cells after 72 hrs by crystal violet-staining based assay", "format": "functional, organism-based", "settings": "Enterovirus A, TW/2231/1998, RD", "outline": "(§2)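 Cells seeded at 2 × 10^4/well in E10 (DMEM, 10% FBS), 16–24 h at 37 °C/5% CO2, washed with DPBS, then infected at nine-fold TCID50 with or without serial compound concentrations. Influenza is run in MDCK and enterovirus/rhinovirus in RD. Incubated 72 h, fixed in 4% paraformaldehyde, stained with 0.1% crystal violet, and read for cell density. EC50 = 50% CPE inhibition by Reed–Muench; mean ± S.D. of at least three runs.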"}, "[8]": {"assay": "Selectivity ratio of CC50 for human RD cells to EC50 for Enterovirus A71 TW/2231/1998", "format": "toxicity", "settings": "read-out: Ratio CC50/EC50", "outline": "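RD cells (2 × 10^4/well, DMEM 10% FBS, 16–24 h) infected with enterovirus at nine-fold TCID50 with compound, 72 h, 37 °C, 5% CO2. Cells were fixed in 4% paraformaldehyde, stained with 0.1% crystal violet, and EC50 taken by Reed–Muench. CC50 came from 72 h exposure of uninfected RD cells, MTT 3 h, A570, Reed–Muench. SI = CC50/EC50; three independent experiments.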"}, "Enterovirus [9]": {"tested_on": "Enterovirus", "assay": "Antiviral activity against Rhinovirus 71803 infected in human RD cells after 72 hrs by crystal violet-staining based assay", "format": "functional, organism-based", "settings": "Enterovirus, 71803, RD", "outline": "as §2"}, "Enterovirus [10]": {"tested_on": "Enterovirus", "assay": "Antiviral activity against Rhinovirus 71903 infected in human RD cells after 72 hrs by crystal violet-staining based assay", "format": "functional, organism-based", "settings": "Enterovirus, 71903, RD", "outline": "as §2"}, "[11]": {"target": "Hemagglutinin (Influenza A virus) (UniProt B4URE7)", "sequence (B4URE7 as listed by the source)": "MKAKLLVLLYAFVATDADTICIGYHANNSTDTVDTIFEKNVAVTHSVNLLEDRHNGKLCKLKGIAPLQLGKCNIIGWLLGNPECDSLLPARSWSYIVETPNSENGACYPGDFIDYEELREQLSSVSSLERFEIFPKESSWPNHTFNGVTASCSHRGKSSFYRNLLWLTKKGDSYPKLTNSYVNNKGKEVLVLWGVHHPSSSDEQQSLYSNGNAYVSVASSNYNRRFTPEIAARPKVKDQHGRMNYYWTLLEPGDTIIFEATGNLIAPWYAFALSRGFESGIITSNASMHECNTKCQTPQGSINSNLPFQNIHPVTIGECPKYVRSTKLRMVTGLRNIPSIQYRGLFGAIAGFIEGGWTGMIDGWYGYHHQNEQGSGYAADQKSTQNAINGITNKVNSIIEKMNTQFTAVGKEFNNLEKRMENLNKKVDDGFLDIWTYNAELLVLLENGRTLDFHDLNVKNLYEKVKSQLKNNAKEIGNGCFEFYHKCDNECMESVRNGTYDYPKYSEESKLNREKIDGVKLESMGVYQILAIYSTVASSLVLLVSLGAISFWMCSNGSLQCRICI", "assay": "Inhibition Influenza A virus (A/WSN/33) HA infected in guinea pig RBC assessed as reduction in hemagglutination at serial dilution from 50 uM after 1 hr by HAI assay", "settings": "Influenza A virus (A/WSN/1933(H1N1))", "outline": "(§3)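 Virus titrated on 0.5% guinea pig RBCs to define 1 HA unit; 4 HA units used. Compound two-fold serially diluted from 50 µM and mixed with virus for 30 min at room temperature, or tested without virus for direct agglutination. 0.5% RBCs then added and agglutination scored after 1 h. DMSO/RBC-only and virus-only controls included.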"}, "Influenza A virus [12]": {"tested_on": "Influenza A virus", "assay": "Inhibition of viral RNA synthesis in Influenza A virus (A/WSN/33) infected in MDCK cells at 10 uM measured up to 9 hrs post infection by RT-qPCR analysis", "format": "functional, organism-based", "settings": "A/WSN/1933(H1N1)", "outline": "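MDCK monolayers (5 × 10^5/well) infected with A/WSN/33, then given 10 μM compound during or after infection. Total RNA extracted with TRIzol at 0, 3, 6 and 9 h pi. Viral RNA quantified by RT-qPCR with M1-specific primers, GAPDH used for quantitative standards. Representative of three independent experiments.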"}, "Influenza A virus [13]": {"tested_on": "Influenza A virus", "assay": "Inhibition of viral protein synthesis in Influenza A virus (A/WSN/33) infected in MDCK cells assessed as effect on NP protein level at 10 uM measured up to 9 hrs post infection by Western blot analysis", "format": "functional, organism-based", "settings": "A/WSN/1933(H1N1)", "outline": "(§4)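 MDCK cells (5 × 10^5/well) infected with A/WSN/33 at MOI 0.1, washed twice, then held in E0 with or without 10 μM compound. Lysed in Triton X-100/deoxycholate buffer, equal protein separated by SDS-PAGE, and immunoblotted for viral proteins with GAPDH as loading control. Time-course harvests up to 9 h pi.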"}, "Influenza A virus [14]": {"tested_on": "Influenza A virus", "assay": "Inhibition of viral protein synthesis in Influenza A virus (A/WSN/33) infected in MDCK cells assessed as effect on M1 protein level at 10 uM measured up to 9 hrs post infection by Western blot analysis", "format": "functional, organism-based", "settings": "A/WSN/1933(H1N1)", "outline": "as §4"}, "Influenza A virus [15]": {"tested_on": "Influenza A virus", "assay": "Inhibition of viral protein synthesis in Influenza A virus (A/WSN/33) infected in MDCK cells assessed as effect on PA protein level at 10 uM measured up to 9 hrs post infection by Western blot analysis", "format": "functional, organism-based", "settings": "A/WSN/1933(H1N1)", "outline": "as §4"}, "Influenza A virus [16]": {"tested_on": "Influenza A virus", "assay": "Inhibition of viral protein sub-cellular distribution in Influenza A virus (A/WSN/33) infected in MDCK cells assessed as reduction in M1 protein distribution to cytoplasm at 10 uM measured after 9 hrs post infection by IF-staining based microscopy", "format": "functional, organism-based", "settings": "A/WSN/1933(H1N1)", "outline": "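MDCK cells grown on coverslips (2 × 10^5/well, 16 h), infected at MOI 0.1 for 1 h, washed, then kept in E0 with test compound (1 or 10 μM) or LMB 10 nM; DMSO 0.05% as mock. Fixed at 9 h pi in 4% paraformaldehyde and immunostained for M1, NP, NS2 or PA (1:50), with Hoechst nuclear stain. Viewed by confocal microscopy at 63×. NP nuclear/cytoplasmic intensity ratio quantified; three independent experiments.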"}, "Erythrocyte": {"tested_on": "Erythrocyte", "assay": "Induction of hemagglutination in guinea pig RBC at serial dilution from 50 uM after 1 hr by HAI assay", "format": "cell-based, Cavia porcellus", "outline": "as §3"}}, "note": "The source made the active and inactive calls. The rule behind the calls is not given here.", "data": [{"smiles": "C=C(CC(=O)Nc1ccc(F)cc1F)C(=O)Nc1ccc(F)cc1F", "values": [{"measurement": "selectivity ratio", "setting": "[1]", "result": 29.8}, {"measurement": "CC50 at 72 h", "setting": "[2]", "result": 74.6, "unit": "µM"}, {"measurement": "selectivity ratio", "setting": "[3]", "result": 28}, {"measurement": "selectivity ratio", "setting": "[4]", "result": 36}, {"measurement": "selectivity ratio", "setting": "[5]", "result": 18}, {"measurement": "selectivity ratio", "setting": "[6]", "result": 23}, {"measurement": "selectivity ratio", "setting": "[7]", "result": 21}, {"measurement": "EC50", "setting": "Enterovirus A71", "result": 4.5, "unit": "µM"}, {"measurement": "selectivity ratio", "setting": "[8]", "result": 16}, {"measurement": "EC50", "setting": "Enterovirus [9]", "result": "> 50", "unit": "µM"}, {"measurement": "EC50", "setting": "Enterovirus [10]", "result": "> 50", "unit": "µM"}, {"measurement": "inhibition", "setting": "[11]", "result": "inactive"}, {"measurement": "inhibition", "setting": "Influenza A virus [12]", "result": "inactive"}, {"measurement": "inhibition", "setting": "Influenza A virus [13]", "result": "inactive"}, {"measurement": "inhibition", "setting": "Influenza A virus [14]", "result": "inactive"}, {"measurement": "inhibition", "setting": "Influenza A virus [15]", "result": "inactive"}, {"measurement": "inhibition", "setting": "Influenza A virus [16]", "result": "inactive"}, {"measurement": "Activity", "setting": "Erythrocyte", "result": "Non-Toxic"}]}]}
